Experimental data reported in ChEMBL document CHEMBL3351748, “Synthesis and anticonvulsant activity of novel purine derivatives” (Eur J Med Chem, 2014).
Activity calls are given as the source filed them. The calls are words filed in the database; no cut-off is given here.

Tests used:
[1] = Toxicity in orally dosed Kunming mouse assessed as inability of animal to maintain equilibrium on rod for at least 1 min in each trial by rotarod test; format: organism-based; details: in vivo, po
Method in brief: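 Rotarod test (3.2 cm rod, 10 rpm) in trained mice after oral dosing in 0.5% methylcellulose, tested at the 1.5 h time of peak effect. Toxicity is failure to stay on the rod for at least 1 min per trial. TD50 is the median dose for minimal neurotoxicity.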

[2] = Toxicity in ip dosed Kunming mouse assessed as inability of animal to maintain equilibrium on rod for at least 1 min in each trial by rotarod test; format: organism-based; details: in vivo
Method in brief: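 Mice pre-trained on a rotarod (3.2 cm diameter, 10 rpm), then dosed i.p. Neurotoxicity scored as failure to keep balance on the rod for at least 1 min in each trial. TD50 is the dose giving minimal neurotoxicity in 50% of animals.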

Mus musculus [3] = test: Anticonvulsant activity in Kunming mouse assessed as protection against MES-induced seizures at 100 mg/kg, ip after 0.5 hrs by MES test; format: functional, organism-based; design: dose 100 mg/kg
Method in brief: (§1)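 KunMing mice (18-22 g), compounds in DMSO given i.p. at 30 and 100 mg/kg, 3 animals per dose. Examined 0.5 h after dosing; current applied 0.2 s through corneal electrodes. Protection scored as abolition of hind-leg tonic maximal extension; reported as animals protected/animals tested.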

Mus musculus [4] = test: Anticonvulsant activity in orally dosed Kunming mouse assessed as time of peak effect for protection against MES-induced seizures […] by MES test; format: functional
Mus musculus [5] = test: Anticonvulsant activity in ip dosed Kunming mouse assessed as protection against MES-induced seizures after 0.5 hrs by MES test; format: functional
Method in brief: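 KunMing mice (18-22 g) dosed i.p., compounds dissolved in DMSO; corneal-electrode shock (0.2 s) 30 min after administration. Endpoint is abolition of hind-leg tonic extension. ED50 is the dose protecting 50% of animals, given with 95% confidence intervals.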

Mus musculus [6] = test: Anticonvulsant activity in Kunming mouse assessed as protection against sc-PTZ-induced tonic seizures 50 mg/kg, sc administered 30 mins before PTZ injection; format: functional; details: route subcutaneous
Method in brief: (§2)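 Mice, 10 per group, dosed at 50 mg/kg. PTZ 85 mg/kg in saline given s.c. 30 min later. Animals housed individually and watched for 0.5 h. Clonic seizures, tonic seizures (usually maximal hind-leg extension) and deaths counted as percent inhibition.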

Mus musculus [7] = test: Protective index, ratio of intraperitoneal neurotoxic TD50 against Kunming mouse by rotarod test to intraperitoneal anticonvulsant ED50 in Kunming mouse by MES test
Method in brief: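 Protective index is TD50/ED50. Both come from i.p. dosing in KunMing mice: ED50 from protection of hind-leg tonic extension in the 0.5 h MES test, TD50 from failure to stay 1 min on the 10 rpm rotarod.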

Mus musculus [8] = test: Anticonvulsant activity in Kunming mouse assessed as protection against sc-PTZ-induced mortality 50 mg/kg, sc administered 30 mins before PTZ injection; format: functional; details: route subcutaneous
Method in brief: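 KunMing mice (18–22 g), 10 per group, given test agent dissolved in DMSO. Thirty minutes later, PTZ 85 mg/kg in saline was injected s.c. Animals were held in individual cages and watched for 0.5 h. Clonic seizures, tonic seizures and deaths were counted, and mortality was expressed as % inhibition.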

Mus musculus [9] = test: Anticonvulsant activity in Kunming mouse assessed as protection against sc-PTZ-induced clonic seizures 50 mg/kg, sc administered 30 mins before PTZ injection; format: functional; details: route subcutaneous; method in brief: as §2
Mus musculus [10] = species on record: Mus musculus; test: Protective index, ratio of oral neurotoxic TD50 against Kunming mouse by rotarod test to oral anticonvulsant ED50 in Kunming mouse by MES test
Mus musculus [11] = test: Anticonvulsant activity in Kunming mouse assessed as protection against MES-induced seizures at 30 mg/kg, ip after 0.5 hrs by MES test; format: functional, organism-based; design: dose 30 mg/kg; method in brief: as §1
Mus musculus [12] = test: Anticonvulsant activity in orally dosed Kunming mouse assessed as protection against MES-induced seizures after 1.5 hrs by MES test; details: po

Structure (SMILES)	TD50 at 1 min [2]	Activity (Mus musculus [3])	ED50 (Mus musculus [5])	Ratio TD50/ED50 (Mus musculus [7])	Activity (Mus musculus [11])	further results
CCCCCCCCCCn1cnc2c(-n3cncn3)ncnc21	> 700 mg/kg	Active	23.4 mg/kg	>25.6	Active	TD50 at 1 min [1]: > 1500 mg/kg; Time (Mus musculus [4]): 1.5 h; inhibition in vivo at 50 mg/kg (Mus musculus [6]): 90%; inhibition in vivo at 50 mg/kg (Mus musculus [8]): 70%; inhibition in vivo at 50 mg/kg (Mus musculus [9]): 20%; Ratio TD50/ED50 (Mus musculus [10]): >38.1; ED50 (Mus musculus [12]): 39.4 mg/kg
Fc1ccccc1Cn1cnc2c(-n3cncn3)ncnc21	449 mg/kg	Active	29.9 mg/kg	15	Active	
Fc1cccc(Cn2cnc3c(-n4cncn4)ncnc32)c1	384 mg/kg	Active	45.9 mg/kg	8.3	inactive	
c1ccc(Cn2cnc3c2ncn2cnnc32)cc1		Active			inactive	
CCCCCCn1cnc2c(-n3cncn3)ncnc21	210 mg/kg	Active	43.9 mg/kg	4.8	inactive	
Fc1ccccc1Cn1cnc2c(-n3cccn3)ncnc21		Active			inactive	
CCCCCCCCCCn1cnc2c(Sc3ncn[nH]3)ncnc21		inactive			inactive	
CCCCCCCCCCCCCCn1cnc2c(-n3cncn3)ncnc21		inactive			inactive	
Clc1ccccc1Cn1cnc2c1ncn1cnnc21	315 mg/kg	Active	51.9 mg/kg	6.1	inactive	
CCCCCCCCCCCCn1cnc2c(-n3cncn3)ncnc21					inactive	
Cc1ccc(Cn2cnc3c2ncn2cnnc32)cc1		inactive			inactive	
Fc1cccc(Cn2cnc3c2ncn2cnnc32)c1		inactive			inactive	
CCCCCCCn1cnc2c(-n3cncn3)ncnc21	105 mg/kg	Active	31.5 mg/kg	3.3	Active	
CCCCCCCn1cnc2c1ncn1cnnc21		Active			inactive	
Clc1ccccc1Cn1cnc2c(-n3cncn3)ncnc21					inactive	
Cc1ccc(Cn2cnc3c(-n4cncn4)ncnc32)cc1		inactive			inactive	
Fc1ccc(Cn2cnc3c2ncn2cnnc32)cc1		inactive			inactive	
Fc1ccccc1Cn1cnc2c(-n3ccnc3)ncnc21	115 mg/kg	Active	61.4 mg/kg	1.8	inactive	
Cc1cn(-c2ncnc3c2ncn3Cc2ccccc2F)cn1		inactive			inactive	
Clc1ccc(Cn2cnc3c(-n4cncn4)ncnc32)cc1		inactive			inactive	

Structure (SMILES)	TD50 at 1 min [2]	Activity (Mus musculus [3])	ED50 (Mus musculus [5])	Ratio TD50/ED50 (Mus musculus [7])	Activity (Mus musculus [11])	further results
CCCCCn1cnc2c(-n3cncn3)ncnc21					inactive	
CCCCCn1cnc2c1ncn1cnnc21		Active			inactive	
CCCCn1cnc2c1ncn1cnnc21		inactive			inactive	
CCCCCCCCCCn1cnc2c(-n3cccn3)ncnc21	241 mg/kg	Active	66.5 mg/kg	3.6	inactive	
COc1ccc(Cn2cnc3c(-n4cncn4)ncnc32)cc1		inactive			inactive	
Fc1ccc(Cn2cnc3c(-n4cncn4)ncnc32)cc1		inactive			inactive	
CCCCCCCCn1cnc2c1ncn1cnnc21		Active			inactive	
NC(=O)N1c2ccccc2C=Cc2ccccc21 [CARBAMAZEPINE]			11.8 mg/kg	6.4		TD50 at 1 min [1]: 329 mg/kg; inhibition in vivo at 50 mg/kg (Mus musculus [6]): 100%; inhibition in vivo at 50 mg/kg (Mus musculus [8]): 80%; inhibition in vivo at 50 mg/kg (Mus musculus [9]): 0%; Ratio TD50/ED50 (Mus musculus [10]): 12; ED50 (Mus musculus [12]): 27.3 mg/kg
Clc1cccc(Cn2cnc3c2ncn2cnnc32)c1		inactive			inactive	
Fc1ccccc1Cn1cnc2c1ncn1cnnc21		Active			inactive	
Fc1ccccc1Cn1cnc2c(Sc3ncn[nH]3)ncnc21		inactive			inactive	
CCCCCCCCn1cnc2c(-n3cncn3)ncnc21	247 mg/kg	Active	33.2 mg/kg	7.4	Active	
c1ccc(Cn2cnc3c(-n4cncn4)ncnc32)cc1	315 mg/kg	Active	66.6 mg/kg	4.7	inactive	
CCCCCCn1cnc2c1ncn1cnnc21	102 mg/kg	Active	51.2 mg/kg	2	inactive	
Clc1ccc(Cn2cnc3c2ncn2cnnc32)cc1		inactive			inactive	
CCCCCCCCCCn1cnc2c(-n3cnc(C)c3)ncnc21	196 mg/kg	Active	67.5 mg/kg	2.9	inactive	
CCCCCCCCCCn1cnc2c1ncn1cnnc21		inactive			inactive	
Clc1cccc(Cn2cnc3c(-n4cncn4)ncnc32)c1	488 mg/kg	Active	65.4 mg/kg	7.5	inactive	
CCCCCCCCCCn1cnc2c(-n3ccnc3)ncnc21		Active			inactive	
COc1ccc(Cn2cnc3c2ncn2cnnc32)cc1		inactive			inactive	
